According to ChEMBL document CHEMBL5046307 (ACS Med Chem Lett, 2022):

Key:
[1] = Lipophilicity, logD of compound; conditions: octanol/water
[2] = Inhibition of human electron transport chain complex 1 in human NCI-H1299 cells assessed as reduction in cellular ATP level measured after 24 hrs by CellTiter-Glo assay; format: cell-based
Summary of the method: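 ATP-dependent luciferase luminescence read in H1299 cells, first without (M1) and then after adding the complex II substrate succinate (M2), to separate complex I block from downstream respiratory-chain inhibition or uncoupling.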

[3] = Blood clearance in male Wistar rat at 0.3 to 5 mg/kg, iv and po by LC-MS/MS analysis; format: ADME, organism-based; conditions: dose 0.3-5 mg/kg
[4] = Metabolic stability in rat hepatocyte assessed as maximum bioavailability measured up to 90 mins by LC-MS/MS analysis; format: ADME; conditions: for Fh at 1.5 h: rat hepatocytes, read-out: Fmax
[5] = Inhibition of human electron transport chain complex 1 in dog A-72 cells assessed as reduction in cellular ATP measured after 24 hrs by CellTiter-Glo assay; format: cell-based; conditions: A-72, 24 h
[6] = Inhibition of human electron transport chain complex 1 in mouse 4T1 cells assessed as reduction in cellular ATP measured after 24 hrs by CellTiter-Glo assay; format: cell-based; conditions: 4T1, 24 h
[7] = Inhibition of human electron transport chain complex 1 in rat C6 cells assessed as reduction in cellular ATP measured after 24 hrs by CellTiter-Glo assay; format: cell-based; conditions: C6, 24 h
[8] = Inhibition of human electron transport chain complex 1 in dog MDCK cells assessed as reduction in cellular ATP measured after 24 hrs by CellTiter-Glo assay; format: cell-based
[9] = Inhibition of human electron transport chain complex 1 in human HCT-116 cells assessed as reduction in cellular ATP measured after 24 hrs by CellTiter-Glo assay; format: cell-based; conditions: HCT-116, 24 h
[10] = Oral bioavailability in Wistar rat plasma at 0.8 mg/kg by LC-MS/MS analysis; format: ADME, organism-based
[11] = Half life in Wistar rat plasma at 0.4 mg/kg, iv by LC-MS/MS analysis; format: ADME, organism-based
[12] = Inhibition of rat electron transport chain complex 1 assessed as reduction in cellular ATP measured after 24 hrs by celltiter-glo assay
[13] = AUC in Wistar rat plasma at 0.8 mg/kg, po by LC-MS/MS analysis; format: ADME, organism-based; set-up: dose 0.8 mg/kg; conditions: in vivo
[14] = Clearance in male Wistar rat blood at 0.4 mg/kg, iv by LC-MS/MS analysis
[15] = Volume of distribution at steady state in Wistar rat plasma at 0.4 mg/kg, iv by LC-MS/MS analysis; format: ADME, organism-based; conditions: read-out: Vdss
[16] = Plasma protein binding in mouse assessed as fraction unbound incubated for 6 to 8 hrs by LC-MS/MS analysis; format: ADME, cell-free; conditions: time 6-8 hrs
[17] = Inhibition of dog electron transport chain complex 1 assessed as reduction in cellular ATP measured after 24 hrs by celltiter-glo assay; conditions: Canis lupus familiaris
[18] = Inhibition of mouse electron transport chain complex 1 assessed as reduction in cellular ATP measured after 24 hrs by celltiter-glo assay

| logD [1] | Compound | IC50 ([2]; Homo sapiens, NCI-H1299, 24 h) | also measured |
| --- | --- | --- | --- |
| 2.9 | c1ccc2oc(-c3csc(C4CCN(Cc5cn6ccccc6n5)CC4)n3)cc2c1 | 340 nM |  |
| 3.8 | CC(C)(c1nc2ccccc2[nH]1)N1CCC(c2nc(-c3cc4ccccc4o3)cs2)CC1 | 3000 nM |  |
| 3.7 | Fc1cccc2[nH]c(CN3CCC(c4nc(-c5cc6ccccc6o5)cs4)CC3)nc12 | 325 nM | clearance [3]: 18.3 mL/min/kg; Fh at 1.5 h [4]: 57% |
| 3.4 | CCn1c(CN2CCC(c3nc(-c4cc5ccccc5o4)cs3)CC2)nc2ccccc21 | > 30000 nM |  |
| 3 | CN(C(=O)CN1CCC(c2nc(-c3cc4ccccc4o3)cs2)CC1)c1ccncc1 | 96 nM | Fh at 1.5 h [4]: 10% |
|  | O=C(CN1CCC(c2nc(-c3cc4ccccc4o3)cs2)CC1)Nc1ccncc1 | 70 nM |  |
|  | O=C(CN1CCC(c2nc(-c3cc4ccccc4o3)cs2)CC1)Nc1ccccc1F | 3240 nM |  |
| 3.5 | Fc1ccc2cc(-c3csc(C4CCN(Cc5nc6ccccc6[nH]5)CC4)n3)oc2c1 | 500 nM |  |
| 3 | N#Cc1ccc2oc(-c3csc(C4CCN(Cc5nc6ccccc6[nH]5)CC4)n3)cc2c1 | 2000 nM |  |
| 3 | Cc1ccc2[nH]c(CN3CCC(c4nc(-c5cc6ccccc6o5)cs4)CC3)nc2n1 | 300 nM |  |
| 2.5 | c1ccc2oc(-c3csc(C4CCN(Cc5cn6cccnc6n5)CC4)n3)cc2c1 | 730 nM |  |
| 3.1 | c1ccc2oc(-c3csc(C4CCN(Cc5cn6ncccc6n5)CC4)n3)cc2c1 | 300 nM |  |
|  | CCc1nccc(NC(=O)CN2CCC(c3nc(-c4cc5ccccc5o4)cs3)CC2)c1Cl | 102 nM |  |
|  | O=C(CN1CCC(c2nc(-c3cc4ccccc4o3)cs2)CC1)Nc1cccc(C(F)(F)F)c1 | 3280 nM |  |
| 2.6 | c1ccc2oc(-c3csc(C4CCN(Cc5ncc[nH]5)CC4)n3)cc2c1 | 4000 nM |  |
| 4.6 | c1ccc2oc(-c3csc(C4CCN(Cc5nc6ccccc6o5)CC4)n3)cc2c1 | 1720 nM |  |
| 2.4 | c1ccc2[nH]c(CN3CCC(c4nc(-c5cc6ncccc6o5)cs4)CC3)nc2c1 | 770 nM |  |
| 3.1 | c1ccc2[nH]c(CN3CCC(c4nc(-c5nc6ccccc6s5)cs4)CC3)nc2c1 | 710 nM |  |
| 5.6 | c1ccc2oc(-c3csc(C4CCN(Cc5nc6ccccc6s5)CC4)n3)cc2c1 | 1760 nM |  |
| 5.1 | Cc1nsc(NC(=O)CN2CCC(c3nc(-c4cc5ccccc5o4)cs3)CC2)c1Cl | 25 nM | IC50 [5]: 27 nM; IC50 [6]: 13 nM; clearance [3]: 163 mL/min/kg; IC50 [7]: 1.7 nM; IC50 [8]: 49 nM; IC50 [9]: 3.9 nM; Fh at 1.5 h [4]: 18% |
| 3.4 | N#Cc1ccc2nc(CN3CCC(c4nc(-c5cc6ccccc6o5)cs4)CC3)[nH]c2c1 | 860 nM |  |

| logD [1] | Compound | IC50 ([2]; Homo sapiens, NCI-H1299, 24 h) | also measured |
| --- | --- | --- | --- |
| 4.3 | Cn1c(CN2CCC(c3nc(-c4cc5ccccc5o4)cs3)CC2)nc2ccccc21 | 700 nM |  |
| 4.3 | O=C(c1nc2ccccc2[nH]1)N1CCC(c2nc(-c3cc4ccccc4o3)cs2)CC1 | 3000 nM |  |
| 2.6 | c1ccc2oc(-c3csc(C4CCN(Cc5nc6ncncc6[nH]5)CC4)n3)cc2c1 | 80 nM |  |
| 3 | c1ccc(-c2csc(C3CCN(Cc4nc5ccccc5[nH]4)CC3)n2)cc1 | 10000 nM |  |
|  | c1ccc2oc(-c3csc(C4CCN(Cc5nc6cnccc6[nH]5)CC4)n3)cc2c1 | 38 nM | bioavailability [10]: 80%; half-life [11]: 3.1 h; IC50 [12]: 22 nM; AUC [13]: 1 kg·h/L; clearance [14]: 20 mL/min/kg; Vd [15]: 3.2 L/kg; Fu [16]: 0.59%; IC50 [17]: 37 nM; IC50 [18]: 26 nM; Fh at 1.5 h [4]: 63% |
| 3.7 | c1ccc(-c2c[nH]c(CN3CCC(c4nc(-c5cc6ccccc6o5)cs4)CC3)n2)cc1 | 860 nM |  |
| 2.6 | c1coc(-c2csc(C3CCN(Cc4nc5ccccc5[nH]4)CC3)n2)c1 | > 30000 nM |  |
| 5.7 | CC(C)(C(=O)Nc1cccc(F)c1)N1CCC(c2nc(-c3cc4ccccc4o3)cs2)CC1 | > 30000 nM | Fh at 1.5 h [4]: 55% |
| 3.1 | Fc1cnc2nc(CN3CCC(c4nc(-c5cc6ccccc6o5)cs4)CC3)[nH]c2c1 | 300 nM |  |
|  | O=C(CN1CCC(c2nc(-c3cc4ccccc4o3)cs2)CC1)Nc1cccc(F)c1 | 420 nM |  |
| 2.5 | Cn1c(-c2csc(C3CCN(Cc4nc5ccccc5[nH]4)CC3)n2)nc2ccccc21 | 20000 nM |  |
| 3.3 | c1ccc2oc(-c3csc(C4CCN(c5nnc(-c6ccncc6)o5)CC4)n3)cc2c1 | 13400 nM | Fh at 1.5 h [4]: 44% |
| 2.7 | c1ccc2oc(-c3csc(C4CCN(Cc5cn6ccncc6n5)CC4)n3)cc2c1 | 390 nM |  |
|  | O=C(CN1CCC(c2nc(-c3cc4ccccc4o3)cs2)CC1)Nc1cncs1 | 155 nM |  |
| 3 | Cc1ccnc2nc(CN3CCC(c4nc(-c5cc6ccccc6o5)cs4)CC3)[nH]c12 | 300 nM |  |
| 3.4 | c1ccc2oc(-c3csc(C4CCN(Cc5nc6ccccc6[nH]5)CC4)n3)cc2c1 | 200 nM |  |
|  | O=C(CN1CCC(c2nc(-c3cc4ccccc4o3)cs2)CC1)Nc1ccccc1 | 882 nM |  |
| 5.6 | Cc1nsc(NC(=O)C(C)N2CCC(c3nc(-c4cc5ccccc5o4)cs3)CC2)c1Cl (racemic) | 77 nM | clearance [3]: 118 mL/min/kg; Fh at 1.5 h [4]: 61% |
| 3.7 | CC(c1nc2ccccc2[nH]1)N1CCC(c2nc(-c3cc4ccccc4o3)cs2)CC1 (racemic) | 400 nM |  |
| 4.2 | CCc1nccc(N2CCC(N3CCC(c4nc(-c5cc6ccccc6o5)cs4)CC3)C2=O)c1Cl (single isomer, unassigned; form 1) |  | IC50 ([2]; nci-h1299): 14 nM; clearance [3]: 45 mL/min/kg; Fh at 1.5 h [4]: 40% |
|  | CCc1nccc(N2CCC(N3CCC(c4nc(-c5cc6ccccc6o5)cs4)CC3)C2=O)c1Cl (single isomer, unassigned; form 2) |  | IC50 ([2]; nci-h1299): 950 nM; Fmax ([4]; hepatocytes, 1.5 h): 43% |
